This is an account of results in ChEMBL document CHEMBL1131306, “Novel and specific respiratory syncytial virus inhibitors that target virus fusion” (J Med Chem, 1998).

Holding throughout (assay type): functional, organism-based
In assay [1] the test system is Human orthopneumovirus. Briefly: Inhibitory concentration was evaluated against human respiratory syncytial virus,(HRSV) strain A2. In short, it runs like this:
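HRSV strain A2 (160 PFU/well) on human foreskin fibroblasts seeded 4 × 10^4/well day 0. Compound added day 1, serially diluted 2-fold over 10 concentrations, at least in duplicate. After 4 days at 37 °C, virus growth quantified by ELISA. IC50 = 50% growth inhibition, averaged; tested in two separate weeks, retested if values differed over 2-fold.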

The subject of assay [2] is Human alphaherpesvirus 1. Nature of the assay: Inhibitory concentration was evaluated against herpes simplex 1,strain patton. In short, it runs like this: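 HSV-1 strain Patton in African green monkey kidney (Vero) cells, seeded 4 × 10^4/well on day 0. Compound added day 1 as 10 two-fold dilutions, at least in duplicate, then virus added. Growth measured by ELISA 28 h post-infection. IC50 = 50% growth inhibition, averaged; repeated in two different weeks, retested if over 2-fold apart.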

In assay [3] the test system is Human betaherpesvirus 5. Briefly: Inhibitory concentration was evaluated against human cytomegalovirus (HCMV),strain Ad169. In short, it runs like this: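 HCMV Ad169 engineered to encode β-glucuronidase. Human foreskin fibroblasts seeded 4 × 10^4/well on day 0. Compound added day 1 as 10 two-fold dilutions, each at least in duplicate, then virus added. Growth read as β-glucuronidase in culture on day 4. IC50 averaged; each compound run at least twice in different weeks, retested if IC50s differed over 2-fold.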

For `NC(=O)CCN(CCC(N)=O)S(=O)(=O)c1cccc(Nc2nc(Nc3cccc(S(=O)(=O)N(CCC(N)=O)CCC(N)=O)c3)nc(Nc3ccc(/C=C/c4ccc(Nc5nc(Nc6cccc(S(=O)(=O)N(CCC(N)=O)CCC(N)=O)c6)nc(Nc6cccc(S(=O)(=O)N(CCC(N)=O)CCC(N)=O)c6)n5)cc4S(=O)(=O)O)c(S(=O)(=O)O)c3)n2)c1`, the IC50 (usually the concentration needed to halve the response being measured) in assay [1] is 0.15 µM; in assay [2] it was 5.5 µM; in assay [3], over 25 µM.

Turning to `O=S(=O)(O)c1cc(Nc2nc(Nc3cccc(S(=O)(=O)N(CCO)CCO)c3)nc(Nc3cccc(S(=O)(=O)N(CCO)CCO)c3)n2)ccc1-c1ccc(Nc2nc(Nc3cccc(S(=O)(=O)N(CCO)CCO)c3)nc(Nc3cccc(S(=O)(=O)N(CCO)CCO)c3)n2)cc1S(=O)(=O)O`, the values for the IC50 in assay [1], in assay [2] and in assay [3] were 0.09 µM, 14.7 µM and 2.3 µM, respectively.

Regarding `NC(=O)CCN(CCC(N)=O)S(=O)(=O)c1ccc(Nc2nc(Nc3ccc(S(=O)(=O)N(CCC(N)=O)CCC(N)=O)cc3)nc(Nc3ccc(-c4ccc(Nc5nc(Nc6ccc(S(=O)(=O)N(CCC(N)=O)CCC(N)=O)cc6)nc(Nc6ccc(S(=O)(=O)N(CCC(N)=O)CCC(N)=O)cc6)n5)cc4S(=O)(=O)O)c(S(=O)(=O)O)c3)n2)cc1`, the half-maximal inhibitory concentration (IC50) in assay [1] turned out to be 2.9 µM; in assay [2], 17.7 µM; in assay [3] it was 14.7 µM.

`NC(=O)CCN(CCC(N)=O)S(=O)(=O)c1cccc(Nc2nc(Nc3cccc(S(=O)(=O)N(CCC(N)=O)CCC(N)=O)c3)nc(Nc3ccc(-c4ccc(Nc5nc(Nc6cccc(S(=O)(=O)N(CCC(N)=O)CCC(N)=O)c6)nc(Nc6cccc(S(=O)(=O)N(CCC(N)=O)CCC(N)=O)c6)n5)cc4C(=O)O)c(C(=O)O)c3)n2)c1`: the IC50 was 0.35 µM in assay [1], 7.5 µM in assay [2] and 0.9 µM in assay [3].

Regarding `NS(=O)(=O)c1cccc(Nc2nc(Nc3cccc(S(N)(=O)=O)c3)nc(Nc3ccc(-c4ccc(Nc5nc(Nc6cccc(S(N)(=O)=O)c6)nc(Nc6cccc(S(N)(=O)=O)c6)n5)cc4S(=O)(=O)O)c(S(=O)(=O)O)c3)n2)c1`, the IC50 in assay [1] is 1.7 µM; in assay [2], 8.8 µM; in assay [3], 1.2 µM.

Consider `COC(=O)c1cc(Nc2nc(Nc3cccc(S(=O)(=O)N(CCC(N)=O)CCC(N)=O)c3)nc(Nc3cccc(S(=O)(=O)N(CCC(N)=O)CCC(N)=O)c3)n2)ccc1-c1ccc(Nc2nc(Nc3cccc(S(=O)(=O)N(CCC(N)=O)CCC(N)=O)c3)nc(Nc3cccc(S(=O)(=O)N(CCC(N)=O)CCC(N)=O)c3)n2)cc1C(=O)OC`, for which the IC50 in assay [1] and in assay [3] was over 25 µM in each case.

Take `Cc1ccc(S(=O)(=O)N(CCC(N)=O)CCC(N)=O)cc1Nc1nc(Nc2ccc(-c3ccc(Nc4nc(Nc5cc(S(=O)(=O)N(CCC(N)=O)CCC(N)=O)ccc5C)nc(Nc5cc(S(=O)(=O)N(CCC(N)=O)CCC(N)=O)ccc5C)n4)cc3S(=O)(=O)O)c(S(=O)(=O)O)c2)nc(Nc2cc(S(=O)(=O)N(CCC(N)=O)CCC(N)=O)ccc2C)n1`: the IC50 in assay [1] was over 25 µM.

With `NC(=O)CCN(CCC(N)=O)S(=O)(=O)c1cccc(Nc2nc(Nc3cccc(S(=O)(=O)N(CCC(N)=O)CCC(N)=O)c3)nc(Nc3ccc(CCc4ccc(Nc5nc(Nc6cccc(S(=O)(=O)N(CCC(N)=O)CCC(N)=O)c6)nc(Nc6cccc(S(=O)(=O)N(CCC(N)=O)CCC(N)=O)c6)n5)cc4S(=O)(=O)O)c(S(=O)(=O)O)c3)n2)c1`, the half-inhibitory concentration (IC50) in assay [1] is 22.5 µM; in assay [3], over 25 µM.

In the case of `Cc1cc(-c2cc(C)c(Nc3nc(Nc4cccc(S(=O)(=O)N(CCC(N)=O)CCC(N)=O)c4)nc(Nc4cccc(S(=O)(=O)N(CCC(N)=O)CCC(N)=O)c4)n3)cc2S(=O)(=O)O)c(S(=O)(=O)O)cc1Nc1nc(Nc2cccc(S(=O)(=O)N(CCC(N)=O)CCC(N)=O)c2)nc(Nc2cccc(S(=O)(=O)N(CCC(N)=O)CCC(N)=O)c2)n1`, the figures for the 50% inhibitory concentration (IC50) in assay [1], in assay [2] and in assay [3] were 0.25 µM, 20 µM and 20.5 µM, respectively.

In the case of `NC(=O)CCN(CCC(N)=O)S(=O)(=O)c1cccc(Nc2nc(Nc3cccc(S(=O)(=O)N(CCC(N)=O)CCC(N)=O)c3)nc(Nc3ccc(-c4ccc(Nc5nc(Nc6cccc(S(=O)(=O)N(CCC(N)=O)CCC(N)=O)c6)nc(Nc6cccc(S(=O)(=O)N(CCC(N)=O)CCC(N)=O)c6)n5)cc4S(=O)(=O)O)c(S(=O)(=O)O)c3)n2)c1`, the IC50 in assay [1] was 0.05 µM; in assay [2] it was over 25 µM; in assay [3], 18.5 µM.

In the case of `NC(=O)CCNS(=O)(=O)c1cccc(Nc2nc(Nc3cccc(S(=O)(=O)NCCC(N)=O)c3)nc(Nc3ccc(-c4ccc(Nc5nc(Nc6cccc(S(=O)(=O)NCCC(N)=O)c6)nc(Nc6cccc(S(=O)(=O)NCCC(N)=O)c6)n5)cc4S(=O)(=O)O)c(S(=O)(=O)O)c3)n2)c1`, the results for the IC50 in assay [1], in assay [2] and in assay [3] were 0.24 µM, over 25 µM and 1.2 µM, respectively.

With `CCCN(CCC)S(=O)(=O)c1cccc(Nc2nc(Nc3cccc(S(=O)(=O)N(CCC)CCC)c3)nc(Nc3ccc(-c4ccc(Nc5nc(Nc6cccc(S(=O)(=O)N(CCC)CCC)c6)nc(Nc6cccc(S(=O)(=O)N(CCC)CCC)c6)n5)cc4S(=O)(=O)O)c(S(=O)(=O)O)c3)n2)c1`, the IC50 in assay [1], in assay [2] and in assay [3] was over 25 µM in each case.

In assay [1], `NC(=O)CCN(CCC(N)=O)C(=O)c1cccc(Nc2nc(Nc3cccc(C(=O)N(CCC(N)=O)CCC(N)=O)c3)nc(Nc3ccc(-c4ccc(Nc5nc(Nc6cccc(C(=O)N(CCC(N)=O)CCC(N)=O)c6)nc(Nc6cccc(C(=O)N(CCC(N)=O)CCC(N)=O)c6)n5)cc4S(=O)(=O)O)c(S(=O)(=O)O)c3)n2)c1` yielded an IC50 of over 25 µM.

Take `NC(=O)CCN(CCC(N)=O)S(=O)(=O)c1cccc(Nc2nc(Nc3cccc(S(=O)(=O)N(CCC(N)=O)CCC(N)=O)c3)nc(Nc3ccc(-c4ccc(Nc5nc(Nc6cccc(S(=O)(=O)N(CCC(N)=O)CCC(N)=O)c6)nc(Nc6cccc(S(=O)(=O)N(CCC(N)=O)CCC(N)=O)c6)n5)cc4CO)c(CO)c3)n2)c1`: the half-maximal inhibitory concentration (IC50) in assay [1], in assay [2] and in assay [3] was over 25 µM in each case.

With `Cc1cc(-c2ccc(Nc3nc(Nc4cccc(S(=O)(=O)N(CCC(N)=O)CCC(N)=O)c4)nc(Nc4cccc(S(=O)(=O)N(CCC(N)=O)CCC(N)=O)c4)n3)c(C)c2)ccc1Nc1nc(Nc2cccc(S(=O)(=O)N(CCC(N)=O)CCC(N)=O)c2)nc(Nc2cccc(S(=O)(=O)N(CCC(N)=O)CCC(N)=O)c2)n1`, the IC50 is over 25 µM in assay [1], 25 µM in assay [2] and over 25 µM in assay [3].
